In brackets after ≈: the same amount, converted by molar mass.
Experiments:
Staphylococcus aureus [1] = experiment: Antibacterial activity against rifampicin resistant Staphylococcus aureus harboring RpoBH481Y mutant assessed as inhibition of bacterial growth; assay type: functional
Staphylococcus aureus [2] = experiment: Antibacterial activity against wild type Staphylococcus aureus assessed as inhibition of bacterial growth; assay type: functional
Staphylococcus aureus [3] = experiment: Antibacterial activity against ciprofloxacin resistant Staphylococcus aureus harboring ParCS80F and GyrAS84L double mutant assessed as inhibition of bacterial growth; assay type: functional
Staphylococcus aureus [4] = experiment: Antibacterial activity against Staphylococcus aureus harboring RpoBH481Y/ParCS80F/GyrAS84L triple mutant assessed as inhibition of bacterial growth; assay type: functional
Escherichia coli = experiment: Antibacterial activity against Escherichia coli assessed as inhibition of bacterial growth; assay type: functional
Method in brief: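 Run in duplicate, with the same result obtained in each trial.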

HEK293 = experiment: Cytotoxicity against HEK293 cells; assay type: toxicity, cell-based, Homo sapiens

SMILES | MIC (Staphylococcus aureus [1]) [µg/mL] | MIC (Staphylococcus aureus [2]) [µg/mL] | MIC (Staphylococcus aureus [3]) [µg/mL] | MIC (Staphylococcus aureus [4]) [µg/mL] | MIC (Escherichia coli) [µg/mL] | IC50 (HEK293) [µg/mL]
CC(=O)O[C@H]1[C@H](C)[C@H](O)[C@H](C)[C@@H](O)[C@@H](C(C)OC(=O)C(C)(C)CC(=O)O)/C=C/C=C(/C)C(=O)NC2=CC(=O)c3c(c(O)c(C)c4c3C(=O)[C@@](C)(O/C=C/[C@H](O[C@H]3C[C@@H]5OCO[C@@H]5[C@@H](C)O3)[C@H]1C)O4)C2=O (some centres undefined) | > 64 | 0.25 (≈ 0.255 µM) | 0.25 (≈ 0.255 µM) | > 64 | > 64 | –
CC(=O)O[C@H]1[C@H](C)[C@H](O)[C@H](C)[C@@H](O)[C@@H](C(C)OC(=O)C(C)(C)CC(=O)NC2(c3c(F)cc4c(=O)c(C(=O)O)cn5c4c3OC[C@@H]5C)CC2)/C=C/C=C(/C)C(=O)NC2=CC(=O)c3c(c(O)c(C)c4c3C(=O)[C@@](C)(O/C=C/[C@H](O[C@H]3C[C@@H]5OCO[C@@H]5[C@@H](C)O3)[C@H]1C)O4)C2=O (some centres undefined) | > 64 | 8 (≈ 6.24 µM) | 8 (≈ 6.24 µM) | > 64 | > 64 | > 64
CC(=O)O[C@H]1[C@H](C)[C@H](O)[C@H](C)[C@@H](O)[C@@H](C(C)OC(=O)C(C)(C)CC(=O)N2Cc3cc(-c4ccc5c(=O)c(C(=O)O)cn(C6CC6)c5c4OC(F)F)ccc3[C@H]2C)/C=C/C=C(/C)C(=O)NC2=CC(=O)c3c(c(O)c(C)c4c3C(=O)[C@@](C)(O/C=C/[C@H](O[C@H]3C[C@@H]5OCO[C@@H]5[C@@H](C)O3)[C@H]1C)O4)C2=O (some centres undefined) | 16 (≈ 11.5 µM) | 8 (≈ 5.75 µM) | 8 (≈ 5.75 µM) | > 64 | > 64 | 19 (≈ 13.7 µM)
CC(=O)O[C@H]1[C@H](C)[C@H](O)[C@H](C)[C@@H](O)[C@@H](C(C)OC(=O)C(C)(C)CC(=O)N2CCN(c3cc4c(cc3F)c(=O)c(C(=O)O)cn4C3CC3)CC2)/C=C/C=C(/C)C(=O)NC2=CC(=O)c3c(c(O)c(C)c4c3C(=O)[C@@](C)(O/C=C/[C@H](O[C@H]3C[C@@H]5OCO[C@@H]5[C@@H](C)O3)[C@H]1C)O4)C2=O (some centres undefined) | > 64 | 16 (≈ 12.4 µM) | 32 (≈ 24.7 µM) | > 64 | > 64 | 23 (≈ 17.8 µM)
CNC1CCCN(c2c(F)cc3c(=O)c(C(=O)O)cn(C4CC4)c3c2OC)C1 (centres undefined) [BALOFLOXACIN] | 0.13 (≈ 0.334 µM) | 0.13 (≈ 0.334 µM) | 4 (≈ 10.3 µM) | 4 (≈ 10.3 µM) | 0.5 (≈ 1.28 µM) | –
N[C@@H]1CCCCN(c2c(F)cc3c(=O)c(C(=O)O)cn(C4CC4)c3c2Cl)C1 [BESIFLOXACIN] | 0.031 (≈ 0.0787 µM) | 0.031 (≈ 0.0787 µM) | 0.5 (≈ 1.27 µM) | 0.5 (≈ 1.27 µM) | 0.25 (≈ 0.635 µM) | –
O=C(O)c1cn(C2CC2)c2cc(N3CCNCC3)c(F)cc2c1=O [CIPROFLOXACIN] | 0.25 (≈ 0.754 µM) | 0.25 (≈ 0.754 µM) | 32 (≈ 96.6 µM) | – | – | –
C[C@H]1NCc2cc(-c3ccc4c(=O)c(C(=O)O)cn(C5CC5)c4c3OC(F)F)ccc21 [GARENOXACIN] | 0.016 (≈ 0.0375 µM) | 0.016 (≈ 0.0375 µM) | 0.5 (≈ 1.17 µM) | 0.5 (≈ 1.17 µM) | 0.016 (≈ 0.0375 µM) | –
COc1c(N2CCNC(C)C2)c(F)cc2c(=O)c(C(=O)O)cn(C3CC3)c12 (centres undefined) [GATIFLOXACIN] | 0.063 (≈ 0.168 µM) | 0.063 (≈ 0.168 µM) | 2 (≈ 5.33 µM) | 2 (≈ 5.33 µM) | 0.016 (≈ 0.0426 µM) | –
CO/N=C1\CN(c2nc3c(cc2F)c(=O)c(C(=O)O)cn3C2CC2)CC1CN (centres undefined) [GEMIFLOXACIN] | 0.016 (≈ 0.0411 µM) | 0.016 (≈ 0.0411 µM) | 1 (≈ 2.57 µM) | 1 (≈ 2.57 µM) | 0.0078 (≈ 0.02 µM) | –
COc1c(N2C[C@@H]3CCCN[C@@H]3C2)c(F)cc2c(=O)c(C(=O)O)cn(C3CC3)c12 [MOXIFLOXACIN] | 0.016 (≈ 0.0399 µM) | 0.016 (≈ 0.0399 µM) | – | – | 0.031 (≈ 0.0772 µM) | –
C[C@H]1COc2c(C3(N)CC3)c(F)cc3c(=O)c(C(=O)O)cn1c23 [PAZUFLOXACIN] | 0.13 (≈ 0.408 µM) | 0.13 (≈ 0.408 µM) | 4 (≈ 12.6 µM) | 4 (≈ 12.6 µM) | 0.016 (≈ 0.0503 µM) | –
N[C@@H]1[C@H]2CN(c3nc4c(cc3F)c(=O)c(C(=O)O)cn4-c3ccc(F)cc3F)C[C@@H]12 [TROVAFLOXACIN] | 0.016 (≈ 0.0384 µM) | 0.0078 (≈ 0.0187 µM) | 1 (≈ 2.4 µM) | 1 (≈ 2.4 µM) | 0.0078 (≈ 0.0187 µM) | –

Reference: ChEMBL document CHEMBL5143539, “Synthesis and evaluation of dual-action kanglemycin-fluoroquinolone hybrid antibiotics” (Bioorg Med Chem Lett, 2022)
